Assay results taken from ChEMBL document CHEMBL5390273, “Discovery of a Hydroxylamine-Based Brain-Penetrant EGFR Inhibitor for Metastatic Non-Small-Cell Lung Cancer” (J Med Chem, 2023).
Activity calls are given as the source filed them. No cut-off for these calls is given here.

Key:
[1] = Mutagenicity in Salmonella typhimurium TA98 at 5 to 50 uM incubated for 96 hrs by Ames fluctuation assay; assay type: toxicity; settings: salmonella enterica subsp. enterica serovar typhimurium, dose 5-50 µM
Procedure, shortened: (§1)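 Fluctuation format in 384-well plates at 37 °C for 96 h. Tested at 5, 10, 50 and 100 μM, 48 replicates per concentration, with and without rat liver S9. Revertant wells counted when OD430/OD570 > 1.0, compared with control by one-tailed Fisher's exact test. Parallel bacterial cytotoxicity test (OD650) at 0.6–100 μM, with growth below 60% of control flagged as cytotoxic.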

[2] = Mutagenicity in Salmonella typhimurium TA100 at 5 to 50 uM incubated for 96 hrs by Ames fluctuation assay; assay type: toxicity; settings: salmonella enterica subsp. enterica serovar typhimurium, dose 5-50 µM; procedure, shortened: as §1
[3] = Mutagenicity in Salmonella typhimurium TA1537 at 5 to 50 uM incubated for 96 hrs by Ames fluctuation assay; assay type: toxicity; settings: salmonella enterica subsp. enterica serovar typhimurium, dose 5-50 µM; procedure, shortened: as §1
[4] = Mutagenicity in Salmonella typhimurium TA1535 at 5 to 50 uM incubated for 96 hrs by Ames fluctuation assay; assay type: toxicity; settings: salmonella enterica subsp. enterica serovar typhimurium, dose 5-50 µM; procedure, shortened: as §1
[5] = Mutagenicity in Salmonella typhimurium TA98 at 5 to 50 uM incubated for 96 hrs in presence of rat liver S9 fraction by Ames fluctuation assay; assay type: toxicity, subcellular; settings: salmonella enterica subsp. enterica serovar typhimurium, s9, 96 h, dose 5-50 µM; procedure, shortened: as §1
[6] = Mutagenicity in Salmonella typhimurium TA100 at 5 to 50 uM incubated for 96 hrs in presence of rat liver S9 fraction by Ames fluctuation assay; assay type: toxicity, subcellular; settings: salmonella enterica subsp. enterica serovar typhimurium, s9, 96 h, dose 5-50 µM; procedure, shortened: as §1
[7] = Mutagenicity in Salmonella typhimurium TA1537 at 5 to 50 uM incubated for 96 hrs in presence of rat liver S9 fraction by Ames fluctuation assay; assay type: toxicity, subcellular; settings: salmonella enterica subsp. enterica serovar typhimurium, s9, 96 h, dose 5-50 µM; procedure, shortened: as §1
[8] = Mutagenicity in Salmonella typhimurium TA1535 at 5 to 50 uM incubated for 96 hrs in presence of rat liver S9 fraction by Ames fluctuation assay; assay type: toxicity, subcellular; settings: salmonella enterica subsp. enterica serovar typhimurium, s9, 96 h, dose 5-50 µM; procedure, shortened: as §1
[9] = AUC (0 to infinity) in Sprague-Dawley rat at 2 mg/kg, iv and measured upto 24 hrs by LC-MS/MS analysis; assay type: ADME, organism-based; set-up: dose 2 mg/kg, time < 24 hrs, route iv; settings: in vivo
Procedure, shortened: (§2)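 Female BALB/c nude mice or male Sprague-Dawley rats, 6–8 weeks old, n = 3 per route. IV by tail vein in DMSO:10% captisol in saline 1:99. PO by gavage in 1% methylcellulose. […] Assayed by LC-MS/MS, non-compartmental PK, mean ± SD.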

[10] = AUC (0 to infinity) in BALB/c mouse at 3 mg/kg, iv and measured upto 24 hrs by LC-MS/MS analysis; assay type: ADME, organism-based; set-up: dose 3 mg/kg, time < 24 hrs, route iv; settings: in vivo; procedure, shortened: as §2
[11] = AUC (0 to infinity) in BALB/c mouse at 30 mg/kg, po and measured upto 24 hrs by LC-MS/MS analysis; assay type: ADME, organism-based; set-up: dose 30 mg/kg, time < 24 hrs, route po; settings: in vivo; procedure, shortened: as §2
[12] = Genotoxicity in Chinese hamster CHO-K1 cells at 8 to 1000 uM incubated for 24 hrs by micronucleus test; assay type: toxicity, cell-based, Cricetulus griseus; settings: cho-k1, 24 h, dose 8-1000 µM
Procedure, shortened: (§3)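 CHO-K1 cells, 96-well format, exposed to 8–1000 μM for either 4 h at 37 °C with rat liver S9 or 24 h at 37 °C without S9. Micronuclei detected by high-content fluorescence imaging. Positive controls were cyclophosphamide 7.2 μM and mitomycin C 0.3 μM. One-tailed two-sample equal-variance t-test.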

[13] = Genotoxicity in Chinese hamster CHO-K1 cells at 8 to 1000 uM incubated for 4 hrs in presence of rat liver S9 fraction by micronucleus test; assay type: toxicity, subcellular, Cricetulus griseus; settings: s9, 4 h, dose 8-1000 µM; procedure, shortened: as §3
[14] = Metabolic stability in human hepatocytes assessed as metabolite formation at 10 uM incubated for 4 hrs by UHPLC-MS/MS analysis; assay type: ADME, cell-based, Hepatocyte
Procedure, shortened: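 Human hepatocytes at 1.0 × 10^6 cells/mL incubated with compound at 10 μM for 0, 120 and 240 min at 37 °C. Quenched with 2 volumes of acetonitrile, centrifuged at 16,000g for 15 min, and supernatant analyzed by UHPLC-MS/MS.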

HCC827 = assay: Antitumor activity against human luciferase tagged HCC827 cells xenografted in intracranial PDX BALB/c mouse model assessed as tumor regression at 10 mg/kg,po BID for 21 days by Bioluminescence imaging analysis; assay type: functional, organism-based; settings: time 21.0 day
Procedure, shortened: (§4)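 Female BALB/c nude mice given 3 × 10^5 HCC827-luc cells in 2 μL RPMI1640 into the right forebrain under anesthesia. Randomized on day 20 after inoculation, n = 10 per group. Dosed PO b.i.d. at 12 h intervals for 21 days in 1% methylcellulose, with vehicle control. Biweekly IVIS imaging 10 min after IP D-luciferin, plus biweekly body weight. Day-21 means compared by unpaired two-tailed t-test.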

[15] = Toxicity in intracranial PDX BALB/c mouse model xenografted with human luciferase tagged HCC827 cells assessed as body weight loss at 10 mg/kg,po BID for 21 days; assay type: organism-based; settings: in vivo, 504 h, time 21 day; procedure, shortened: as §4
[16] = Toxicity in intracranial PDX BALB/c mouse model xenografted with human luciferase tagged HCC827 cells assessed as adverse clinical effects at 10 mg/kg,po BID for 21 days; assay type: organism-based; settings: in vivo, 504 h, time 21 day; procedure, shortened: as §4
[17] = Dissociation constant, pKa of compound by pH-metric titration method; assay type: physicochemical
[18] = Mutagenicity in Salmonella typhimurium TA98 at 5 to 100 uM incubated for 96 hrs by Ames fluctuation assay; assay type: toxicity; settings: salmonella enterica subsp. enterica serovar typhimurium, dose 5-100 µM; procedure, shortened: as §1
[19] = Mutagenicity in Salmonella typhimurium TA100 at 5 to 100 uM incubated for 96 hrs by Ames fluctuation assay; assay type: toxicity; settings: salmonella enterica subsp. enterica serovar typhimurium, dose 5-100 µM; procedure, shortened: as §1
[20] = Mutagenicity in Salmonella typhimurium TA1537 at 5 to 100 uM incubated for 96 hrs by Ames fluctuation assay; assay type: toxicity; settings: salmonella enterica subsp. enterica serovar typhimurium, dose 5-100 µM; procedure, shortened: as §1
[21] = Mutagenicity in Salmonella typhimurium TA1535 at 5 to 100 uM incubated for 96 hrs by Ames fluctuation assay; assay type: toxicity; settings: salmonella enterica subsp. enterica serovar typhimurium, dose 5-100 µM; procedure, shortened: as §1
[22] = Mutagenicity in Salmonella typhimurium TA98 at 5 to 100 uM incubated for 96 hrs in presence of rat liver S9 fraction by Ames fluctuation assay; assay type: toxicity, subcellular; settings: salmonella enterica subsp. enterica serovar typhimurium, s9, 96 h, dose 5-100 µM; procedure, shortened: as §1
[23] = Mutagenicity in Salmonella typhimurium TA100 at 5 to 100 uM incubated for 96 hrs in presence of rat liver S9 fraction by Ames fluctuation assay; assay type: toxicity, subcellular; settings: salmonella enterica subsp. enterica serovar typhimurium, s9, 96 h, dose 5-100 µM; procedure, shortened: as §1
[24] = Mutagenicity in Salmonella typhimurium TA1537 at 5 to 100 uM incubated for 96 hrs in presence of rat liver S9 fraction by Ames fluctuation assay; assay type: toxicity, subcellular; settings: salmonella enterica subsp. enterica serovar typhimurium, s9, 96 h, dose 5-100 µM; procedure, shortened: as §1
[25] = Mutagenicity in Salmonella typhimurium TA1535 at 5 to 100 uM incubated for 96 hrs in presence of rat liver S9 fraction by Ames fluctuation assay; assay type: toxicity, subcellular; settings: salmonella enterica subsp. enterica serovar typhimurium, s9, 96 h, dose 5-100 µM; procedure, shortened: as §1
[26] = Unbound brain-to-plasma concentration ratio in Han Wistar rat at 10 mg/kg,po and measured after 16 hrs by LC-MS/MS analysis; assay type: ADME, organism-based; settings: read-out: K(p,uu,brain)
[27] = Toxicity in Sprague-Dawley rat assessed as at 1 mg/kg, iv; settings: in vivo
[28] = Toxicity in Sprague-Dawley rat assessed as at 5 mg/kg, po; settings: in vivo

Row | Structure (SMILES) | Activity [18] | Activity [19] | Activity [20] | Activity [21] | Activity [22] | Activity [23] | Activity [24] | Activity [25] | further results
1 | COc1cc2ncnc(Nc3cccc(Cl)c3F)c2cc1OCCON1CCN(C)CC1 | – | – | – | – | – | – | – | – | Activity [1]: Non-Toxic; Activity [2]: Non-Toxic; Activity [3]: Non-Toxic; Activity [4]: Non-Toxic; Activity [5]: Non-Toxic; Activity [6]: Non-Toxic; Activity [7]: Non-Toxic; Activity [8]: Non-Toxic; AUC(0-inf) [9]: 0.61 µM·h; AUC [10]: 0.866 µM·h; AUC(0-inf) [11]: 5.29 µM·h; Activity [12]: Non-Toxic; Activity [13]: Non-Toxic; Drug metabolism [14]: < 5%; Activity (HCC827): Active; Activity [15]: Non-Toxic; Activity [16]: Non-Toxic
2 | NO [HYDROXYAMINE] | – | – | – | – | – | – | – | – | pKa [17]: 5.9
3 | COc1cc2ncnc(Nc3ccc(F)c(Cl)c3)c2cc1OCCON1CCOCC1 | Non-Toxic | Non-Toxic | Non-Toxic | Non-Toxic | Non-Toxic | Non-Toxic | Non-Toxic | Non-Toxic | –
4 | COc1cc2ncnc(Nc3ccc(F)c(Cl)c3)c2cc1OCCCN1CCOCC1 [GEFITINIB] | Non-Toxic | Non-Toxic | Non-Toxic | Non-Toxic | Non-Toxic | Non-Toxic | Non-Toxic | Non-Toxic | Kp uu at 16 h [26]: 0.009
5 | COc1cc2ncnc(Nc3cccc(Cl)c3F)c2cc1OCCON1CCOCC1 | Non-Toxic | Non-Toxic | Non-Toxic | Non-Toxic | Non-Toxic | Non-Toxic | Non-Toxic | Non-Toxic | Activity [27]: Non-Toxic; Activity [28]: Non-Toxic
